Measurements published in ChEMBL document CHEMBL3244147 (J Med Chem, 1978).
The source made the active and inactive calls. The calls are words filed in the database; no cut-off is given here. Where a SMILES comes first, the peptide text is derived from it. The star is where a group is joined. NH(4-N(CH2CH2Cl)2-phenyl) = ClCCN(CCCl)c1ccc(N*)cc1; Cbz = O=C(OCc1ccccc1)*

Experiments:
[1] = Toxicity in ip dosed CF1 mouse after 14 days of injection; format: organism-based; settings: in vivo
Procedure, shortened: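 Female Carworth Farms mice, 16-20 g. Compound was suspended in 1% aqueous methylcellulose (ultrasonicated if insoluble) and diluted to doses of 4-324 mg/kg, given as 0.45 mL per mouse by a single intraperitoneal injection. Five mice per dose; survivors were counted at 14 days. LD50 is expressed in μmol/kg.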

[2] = test system: Sarcoma-180; assay: Antitumor activity against mouse Sarcoma 180 at 10 to 50% of LD50; format: functional
Procedure, shortened: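 Mice carrying well-advanced Sarcoma-180 tumours received a single intraperitoneal dose.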

[3] = test system: Liver; assay: Prodrug conversion in guinea pig liver homogenate assessed as cleavage of labelled compound; format: ADME, tissue-based, Cavia porcellus
[4] = Drug metabolism assessed as bacterial collagenase-mediated compound disappearance after 24 hrs by TLC autoradiography; format: ADME
Procedure, shortened: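 14C-labelled substrate at 2 mg/mL in dimethyl sulfoxide. 0.3 mL of it was mixed with 0.95 mL of pH 7.3 barbiturate/acetate/NaCl buffer containing calcium acetate, actidione and DMSO; the reaction mixture was 28% DMSO. The buffer held 5 mg bacterial collagenase (375 units/mg). Controls had no enzyme, trypsin or bovine serum albumin. Products were followed by TLC autoradiography.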

[5] = test system: Sarcoma-180; assay: Drug metabolism assessed as mouse Sarcoma 180 homogenate-mediated compound disappearance after 24 hrs by TLC autoradiography; format: ADME; settings: sarcoma-180, 24 h
Procedure, shortened: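 S-180 tumour tissue (0.85 g) was homogenised in cold pH 7.3 calcium acetate/DMSO buffer containing actidione, then spun at 5000 rpm for 10 min. The supernatant replaced enzyme in the collagenase-type assay with 14C-labelled substrate (2 mg/mL in DMSO) in 28% DMSO reaction mixture. Disappearance and products were read by TLC autoradiography.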

[6] = test system: Liver; assay: Prodrug conversion in mouse liver homogenate assessed as cleavage of labelled compound; format: ADME, tissue-based
[7] = test system: Liver; assay: Prodrug conversion in rat liver homogenate assessed as cleavage of labelled compound; format: ADME, tissue-based
[8] = test system: Liver; assay: Prodrug conversion in mouse liver homogenate assessed as release of labelled carbobenzyloxy-L-pro-lyl-L-leucine; format: ADME, tissue-based
[9] = test system: Liver; assay: Prodrug conversion in guinea pig liver homogenate assessed as release of labelled carbobenzyloxy-L-pro-lyl-L-leucine; format: ADME, tissue-based, Cavia porcellus
[10] = Prodrug conversion in pig liver homogenate assessed as cleavage of labelled compound; format: ADME, tissue-based, Sus scrofa
[11] = Prodrug conversion in pig liver homogenate assessed as release of labelled carbobenzyloxy-L-pro-lyl-L-leucine; format: ADME, tissue-based, Sus scrofa
[12] = test system: Liver; assay: Prodrug conversion in rat liver homogenate assessed as release of labelled carbobenzyloxy-L-pro-lyl-L-leucine; format: ADME, tissue-based

## CC(C)C[C@H](NC(=O)[C@@H]1CCCN1C(=O)[C@H](N)Cc1ccccc1)C(=O)NCC(=O)N1CCC[C@H]1C(=O)NCC(=O)Nc1ccc(N(CCCl)CCCl)cc1.O=C(O)C(F)(F)F
[1]
  LD50 at 336 h: 106 µmol/kg

## CC(C)C[C@H](NC(=O)[C@@H]1CCCN1C(=O)[C@@H](Cc1ccccc1)NC(=O)OC(C)(C)C)C(=O)NCC(=O)N1CCC[C@H]1C(=O)NCC(=O)Nc1ccc(N(CCCl)CCCl)cc1
[1]
  LD50 at 336 h: 105 µmol/kg

## O=C(CNC(=O)[C@@H]1CCCN1C(=O)OCc1ccccc1)Nc1ccc(N(CCCl)CCCl)cc1
[1]
  LD50 at 336 h: 119 µmol/kg

## CC(C)C[C@H](NC(=O)[C@@H]1CCCN1C(=O)[C@@H](C)NC(=O)OC(C)(C)C)C(=O)NCC(=O)N1CCC[C@H]1C(=O)NCC(=O)Nc1ccc(N(CCCl)CCCl)cc1
[1]
  LD50 at 336 h: 94.5 µmol/kg

## CC(C)C[C@H](NC(=O)[C@@H]1CCCN1C(=O)[C@@H](CCCCNC(=O)OC(C)(C)C)NC(=O)OC(C)(C)C)C(=O)NCC(=O)N1CCC[C@H]1C(=O)NCC(=O)Nc1ccc(N(CCCl)CCCl)cc1
[1]
  LD50 at 336 h: 100 µmol/kg

## CC(C)C[C@H](N)C(=O)NCC(=O)N1CCC[C@H]1C(=O)NCC(=O)Nc1ccc(N(CCCl)CCCl)cc1.O=C(O)C(F)(F)F (H-LGPG-{NH(4-N(CH2CH2Cl)2-phenyl)})
[1]
  LD50 at 336 h: 10.4 µmol/kg

## CC(C)C[C@H](NC(=O)[C@@H]1CCCN1C(=O)OCc1ccccc1)C(=O)NCC(=O)N1CCC[C@H]1C(=O)NCC(=O)Nc1ccc(N(CCCl)CCCl)cc1 (Cbz-PLGPG-{NH(4-N(CH2CH2Cl)2-phenyl)})
[2]
  Activity: inactive
[1]
  LD50 at 336 h: 123 µmol/kg

## NCC(=O)N1CCC[C@H]1C(=O)NCC(=O)Nc1ccc(N(CCCl)CCCl)cc1.O=C(O)C(F)(F)F
[1]
  LD50 at 336 h: 19.7 µmol/kg

## CC(C)C[C@H](NC(=O)[C@@H]1CCCN1C(=O)O[14CH2]c1ccccc1)C(=O)NCC(=O)N1CCC[C@H]1C(=O)NCC(=O)Nc1ccc(N(CCCl)CCCl)cc1
[3]
  Drug metabolism: metabolite_detected
[4]
  Drug metabolism: metabolite_detected
[5]
  Drug metabolism: metabolite_detected
[6]
  Drug metabolism: metabolite_detected
[7]
  Drug metabolism: metabolite_detected
[8]
  Drug metabolism: metabolite_detected
[9]
  Drug metabolism: metabolite_detected
[10]
  Drug metabolism: metabolite_detected
[11]
  Drug metabolism: metabolite_detected
[12]
  Drug metabolism: metabolite_detected

## CC(C)C[C@H](NC(=O)[C@@H]1CCCN1C(=O)[C@H](N)CCCCN)C(=O)NCC(=O)N1CCC[C@H]1C(=O)NCC(=O)Nc1ccc(N(CCCl)CCCl)cc1.O=C(O)C(F)(F)F
[2]
  Activity: inactive
[1]
  LD50 at 336 h: 78 µmol/kg
